The record followed here is ChEMBL document CHEMBL1149883, “alpha-Glucosidase inhibitory activity of triterpenoids from Cichorium intybus” (J Nat Prod, 2008).

Activity calls are given as the source filed them. No cut-off for these calls is given here.

Biological target in one test: not listed separately
The experiment in a line: (§1) Inhibition of Saccharomyces sp. alpha-glucosidase. The procedure, abridged:
(§2)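 Read spectrophotometrically at pH 6.9 and 37 °C in 50 mM sodium phosphate buffer with 100 mM NaCl. Substrate was 0.5 mM p-nitrophenyl α-D-glucopyranoside, and enzyme was 250 m units/mL. The rise in absorbance at 400 nm from PNP-G hydrolysis was followed continuously. 1-Deoxynojirimycin (0.425 mM) and acarbose (0.78 mM) served as positive controls. Modified from Oki et al.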
On to `COc1cc(C(=O)O)ccc1O` [VANILLIC ACID], for which half-maximal inhibition (IC50) was put at 69 µM.

With `C[C@H]1C(=O)CC[C@@H]2[C@]1(C)CC[C@H]1[C@@]2(C)CC[C@@]2(C)[C@@H]3CC(C)(C)CC[C@]3(C)CC[C@]12C` [FRIEDELINE], 321 µM corresponded to half-maximal inhibition (IC50). This IC50 lies about 4.7-fold higher than the previous one.

`C=C1[C@H](OC(C)=O)C[C@]2(C)CC[C@]3(C)[C@H](CC[C@@H]4[C@@]5(C)CC[C@H](OC(C)=O)C(C)(C)[C@@H]5CC[C@]43C)[C@H]2[C@H]1C`: 10 µM corresponded to half-maximal inhibition (IC50).

In the case of `OC[C@H]1NC[C@H](O)[C@@H](O)[C@@H]1O` [DUVOGLUSTAT], half-maximal inhibition (IC50) required 425 µM.

For `C=C1[C@H](O)C[C@]2(C)CC[C@]3(C)[C@H](CC[C@@H]4[C@@]5(C)CC[C@H](O)C(C)(C)[C@@H]5CC[C@]43C)[C@H]2[C@H]1C`, inhibition was half-maximal at 51.9 µM (IC50).

In another test the test system is Saccharomyces sp. Described as §1. The method in brief: as §2
With `CO[C@H]1O[C@H](CO)[C@H](O)[C@H](O)[C@H]1O`, the result was inactive.

`CC[C@H](CC[C@@H](C)[C@H]1CC[C@H]2[C@@H]3CC=C4C[C@@H](O)CC[C@]4(C)[C@H]3CC[C@]12C)C(C)C`: the outcome was inactive.

Consider `O=c1ccc2cc(O)c(O)cc2o1`, for which the result was inactive.

Regarding `C=C1[C@@H]2CC[C@@]3(C)[C@@H](c4ccoc4)OC(=O)C[C@@]13O[C@H]1CC(=O)C(C)(C)[C@H](C(O)C(=O)OC)[C@]12C` (stereo not given in full), the outcome was inactive.

Consider `C=C(C)[C@@H]1CC[C@]2(CO)CC[C@]3(C)[C@H](CC[C@@H]4[C@@]5(C)CC[C@H](O)C(C)(C)[C@@H]5CC[C@]43C)[C@@H]12`, for which the outcome was inactive.

Regarding `COc1cc(C(=O)O)cc(OC)c1O`, the result was inactive.

Turning to `C=C(C)[C@@H]1CC[C@]2(C=O)CC[C@]3(C)[C@H](CC[C@@H]4[C@@]5(C)CC[C@H](O)C(C)(C)[C@@H]5CC[C@]43C)[C@@H]12`, the outcome was inactive.

Turning to `CC[C@H](/C=C/[C@@H](C)[C@H]1CC[C@H]2[C@@H]3CC=C4C[C@@H](O)CC[C@]4(C)[C@H]3CC[C@]12C)C(C)C`, the outcome was inactive.

`C=C(C)[C@@H]1CC[C@]2(C(=O)O)CC[C@]3(C)[C@H](CC[C@@H]4[C@@]5(C)CC[C@H](O)C(C)(C)[C@@H]5CC[C@]43C)[C@@H]12`: the result was inactive.

For the compound `C=C(C)[C@@H]1CC[C@]2(C)CC[C@]3(C)[C@H](CC[C@@H]4[C@@]5(C)CC[C@H](O)C(C)(C)[C@@H]5CC[C@]43C)[C@@H]12`, the result was inactive.
